Measurements as given in ChEMBL document CHEMBL1141286, “Benzochromenones from the marine crinoid Comantheria rotula inhibit hypoxia-inducible factor-1 (HIF-1) in cell-based reporter assays and differentially suppress the growth of certain tumor cell lines” (J Nat Prod, 2007).

Assays:
T47D = assay: Growth inhibition of human T47D cells; format: functional
COLO 205 = assay: Growth inhibition of human COLO205 cells; format: functional
SF-295 = assay: Growth inhibition of human SF295 cells; format: functional
CCRF-CEM = assay: Growth inhibition of human CCRF-CEM cells; format: functional
PC-3 = assay: Growth inhibition of human PC3 cells; format: functional
IGROV-1 = assay: Growth inhibition of human IGROV1 cells; format: functional
[1] = Inhibition of luciferase
Summary of the method: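 Purified recombinant firefly luciferase (QuantiLum, 46.8 μg mL−1) mixed with compound in passive lysis buffer containing BSA (1 mg mL−1); equal volume of luciferase substrate added, light output read; percentage inhibition relative to DMSO control; concentration-response curves up to 30 μM.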

[2] = target: Hypoxia inducible factors; HIF-1-alpha, HIF-2-alpha (Homo sapiens, UniProt Q16665+Q99814); assay: Inhibition of HIF1 activation in human T47D cells by TK-luciferase assay; format: cell-based
Summary of the method: (§1)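 HIF-1 reporter (pHRE-TK-Luc) assays in transfected PC-3 or T47D cells; HIF-1 induced by hypoxia or by the hypoxia mimetic 1,10-phenanthroline (10 μM); compounds at half-log concentrations; luciferase activity measured; IC50 from experiments in triplicate.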

HCT-15 = assay: Growth inhibition of human HCT15 cells; format: functional
RPMI-8226 = assay: Growth inhibition of human RPMI8226 cells; format: functional
[3] = Inhibition of HIF1 activation in PC3 cells by TK-luciferase assay; format: cell-based; details: Homo sapiens, PC-3; summary of the method: as §1
SK-MEL-2 = assay: Growth inhibition of human SK-MEL2 cells; format: functional
HOP-92 = assay: Growth inhibition of human HOP92 cells; format: functional
SW-620 = assay: Growth inhibition of human SW620 cells; format: functional
[4] = Growth inhibition of human OVACAR3 cells; format: functional
ACHN = assay: Growth inhibition of human ACHN cells; format: functional
OVCAR-5 = assay: Growth inhibition of human OVACAR5 cells; format: functional
NCI-H23 = assay: Growth inhibition of human NCI-H23 cells; format: functional
MCF7 = assay: Growth inhibition of human MCF7 cells; format: functional
UACC-257 = assay: Growth inhibition of human UACC257 cells; format: functional
SK-MEL-28 = assay: Growth inhibition of human SK-MEL28 cells; format: functional
DU-145 = assay: Growth inhibition of human DU145 cells; format: functional
SN12C = assay: Growth inhibition of human SN12C cells; format: functional
MDA-MB-435 = assay: Growth inhibition of human MDA-MB-435 cells; format: functional
UACC-62 = assay: Growth inhibition of human UACC62 cells; format: functional
SNB-75 = assay: Growth inhibition of human SNB75 cells; format: functional
[5] = read-out: Log LC50 (the source's name) (converted)

For `CCCc1cc(=O)c2c(OC)c3c(OC)cc(O)c(Oc4c(O)cc(OC)c5c(OC)c6c(=O)cc(CCC)oc6cc45)c3cc2o1`, which GI50 (T47D) is on record?
The GI50 was 3.63 µM.

And the LC50 (T47D)?
The LC50 was 91.2 µM.

What about the TGI (T47D; read-out: Log TGI (converted)) of the same compound?
Its TGI is 12.9 µM.

What about the GI50 (COLO 205) of the same compound?
The GI50 was 10 µM.

What about the CC50 (COLO 205; [5]) of the same compound?
The CC50 was 57.5 µM.

And the TGI (COLO 205; read-out: Log TGI (converted))?
The TGI was 24 µM.

And the GI50 (SF-295)?
Its GI50 is 5.13 µM.

What about the LC50 (SF-295) of the same compound?
Its LC50 is 50.1 µM.

What about the TGI (SF-295; read-out: Log TGI (converted)) of the same compound?
The TGI was 18.6 µM.

And the GI50 (CCRF-CEM)?
The GI50 was 2.34 µM.

And the LC50 (CCRF-CEM)?
The LC50 was > 100 µM.

What about the TGI (CCRF-CEM; read-out: Log TGI (converted)) of the same compound?
The TGI was 14.1 µM.

What about the GI50 (PC-3) of the same compound?
Its GI50 is 6.31 µM.

What about the LC50 (PC-3) of the same compound?
Its LC50 is 46.8 µM.

And the TGI (PC-3; read-out: Log TGI (converted))?
Its TGI is 20 µM.

What about the GI50 (IGROV-1) of the same compound?
The GI50 was 10.2 µM.

What about the CC50 (IGROV-1; [5]) of the same compound?
The CC50 was 57.5 µM.

And the TGI (IGROV-1; read-out: Log TGI (converted))?
The TGI was 24 µM.

And the IC50 [1]?
Its IC50 is 2.4 µM.

And the IC50 [2]?
The IC50 was 7.3 µM.

What about the GI50 (HCT-15) of the same compound?
Its GI50 is 7.41 µM.

And the CC50 (HCT-15; [5])?
The CC50 was 47.9 µM.

What about the TGI (HCT-15; read-out: Log TGI (converted)) of the same compound?
The TGI was 20.4 µM.

And the GI50 (RPMI-8226)?
Its GI50 is 4.9 µM.

And the CC50 (RPMI-8226; [5])?
The CC50 was 70.8 µM.

What about the TGI (RPMI-8226; read-out: Log TGI (converted)) of the same compound?
Its TGI is 21.4 µM.

And the IC50 [3]?
The IC50 was 10 µM.

And the GI50 (SK-MEL-2)?
The GI50 was 10.7 µM.

What about the LC50 (SK-MEL-2) of the same compound?
The LC50 was 61.7 µM.

And the TGI (SK-MEL-2; read-out: Log TGI (converted))?
The TGI was 25.7 µM.

And the GI50 (HOP-92)?
The GI50 was 2.14 µM.

What about the CC50 (HOP-92; [5]) of the same compound?
The CC50 was 50.1 µM.

What about the TGI (HOP-92; read-out: Log TGI (converted)) of the same compound?
Its TGI is 13.8 µM.

And the GI50 (SW-620)?
Its GI50 is 11.5 µM.

And the CC50 (SW-620; [5])?
The CC50 was 61.7 µM.

And the TGI (SW-620; read-out: Log TGI (converted))?
Its TGI is 26.3 µM.

And the GI50 [4]?
Its GI50 is 2.19 µM.

What about the CC50 [4, 5] of the same compound?
The CC50 was 57.5 µM.

What about the TGI ([4]; read-out: Log TGI (converted)) of the same compound?
The TGI was 8.71 µM.

What about the GI50 (ACHN) of the same compound?
Its GI50 is 7.08 µM.

And the CC50 (ACHN; [5])?
The CC50 was 45.7 µM.

What about the TGI (ACHN; read-out: Log TGI (converted)) of the same compound?
Its TGI is 20 µM.

What about the GI50 (OVCAR-5) of the same compound?
The GI50 was 7.08 µM.

And the LC50 (OVCAR-5)?
The LC50 was 100 µM.

And the TGI (OVCAR-5; read-out: Log TGI (converted))?
The TGI was 30.9 µM.

And the GI50 (NCI-H23)?
Its GI50 is 2.45 µM.

And the CC50 (NCI-H23; [5])?
The CC50 was 33.9 µM.

And the TGI (NCI-H23; read-out: Log TGI (converted))?
The TGI was 6.92 µM.

What about the GI50 (MCF7) of the same compound?
Its GI50 is 3.31 µM.

And the LC50 (MCF7)?
The LC50 was 100 µM.

What about the TGI (MCF7; read-out: Log TGI (converted)) of the same compound?
Its TGI is 10 µM.

And the GI50 (UACC-257)?
The GI50 was 3.8 µM.

And the LC50 (UACC-257)?
The LC50 was 40.7 µM.

And the TGI (UACC-257; read-out: Log TGI (converted))?
Its TGI is 13.8 µM.

And the GI50 (SK-MEL-28)?
Its GI50 is 11.5 µM.

What about the CC50 (SK-MEL-28; [5]) of the same compound?
The CC50 was 53.7 µM.

And the TGI (SK-MEL-28; read-out: Log TGI (converted))?
The TGI was 24.5 µM.

And the GI50 (DU-145)?
Its GI50 is 6.03 µM.

What about the CC50 (DU-145; [5]) of the same compound?
The CC50 was 43.7 µM.

And the TGI (DU-145; read-out: Log TGI (converted))?
Its TGI is 18.6 µM.

What about the GI50 (SN12C) of the same compound?
The GI50 was 2.09 µM.

What about the LC50 (SN12C) of the same compound?
Its LC50 is 14.1 µM.

What about the TGI (SN12C; read-out: Log TGI (converted)) of the same compound?
The TGI was 4.79 µM.

And the GI50 (MDA-MB-435)?
The GI50 was 2.24 µM.

And the LC50 (MDA-MB-435)?
Its LC50 is 15.8 µM.

What about the TGI (MDA-MB-435; read-out: Log TGI (converted)) of the same compound?
Its TGI is 5.13 µM.

And the GI50 (UACC-62)?
Its GI50 is 4.9 µM.

And the LC50 (lethal concentration, 50% cell kill) (UACC-62)?
The LC50 (lethal concentration, 50% cell kill) was 41.7 µM.

And the TGI (UACC-62; read-out: Log TGI (converted))?
Its TGI is 17 µM.

And the GI50 (SNB-75)?
Its GI50 is 2.95 µM.

And the LC50 (SNB-75)?
Its LC50 is 30.2 µM.

What about the TGI (SNB-75; read-out: Log TGI (converted)) of the same compound?
Its TGI is 8.71 µM.
